# In ChEMBL document CHEMBL1144285, “Pyrrolidinohydroquinazolines--a novel class of CCR3 modulators” (Bioorg Med Chem Lett, 2005):
# Target: T1, C-C chemokine receptor type 3 (Homo sapiens, UniProt P51677)
# T1 sequence (P51677 whole entry): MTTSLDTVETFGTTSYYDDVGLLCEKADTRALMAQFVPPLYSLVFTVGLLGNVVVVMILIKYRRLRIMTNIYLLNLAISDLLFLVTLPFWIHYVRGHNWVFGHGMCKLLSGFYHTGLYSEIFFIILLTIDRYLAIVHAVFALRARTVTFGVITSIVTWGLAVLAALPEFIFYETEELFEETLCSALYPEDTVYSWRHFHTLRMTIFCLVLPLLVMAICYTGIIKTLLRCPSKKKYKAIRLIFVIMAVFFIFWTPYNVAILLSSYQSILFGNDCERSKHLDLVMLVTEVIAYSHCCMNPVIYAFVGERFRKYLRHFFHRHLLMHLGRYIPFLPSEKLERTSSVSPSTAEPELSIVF
# Assay: Binding affinity measured for human C-C chemokine receptor type 3 expressed on human K562 cell membrane
# Type: cell membranes
# Outline: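 Membranes from K562 cells transfected with human CCR3 (disrupted by nitrogen decompression, spun 40,000g, 4 °C, 1 h), 0.5–5 µg protein/well. SPA with WGA-coated PVT beads and 125I-rh eotaxin-1. Compounds added as DMSO dilutions, incubated 2 h. Buffer: 25 mM HEPES, 25 mM MgCl2, 1 mM CaCl2, 0.1% BSA. Unlabelled rh eotaxin defined nonspecific binding. Ki obtained by iterative mass-action fitting.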
row,Ki,Compound
1,90 nM,Brc1ccccc1/C=C1\CCN2Cc3ccccc3N=C12
2,7900 nM,Fc1ccc(C2C/C(=C\c3ccccc3Br)C3=Nc4ccccc4CN32)cc1 (stereo unspecified)
3,1800 nM,Clc1cccc(Cl)c1/C=C1\CCN2Cc3ccccc3N=C12
4,35 nM,N=c1c2ccccc2nc2n1CC/C2=C\c1ccccc1Cl
5,3200 nM,FC(F)(F)Oc1ccccc1/C=C1\CCN2Cc3ccccc3N=C12
6,250 nM,CCCCC1C/C(=C\c2ccccc2Br)C2=Nc3ccccc3CN21 (stereo unspecified)
7,350 nM,N=c1c2c3c(sc2nc2n1CC/C2=C\c1ccccc1Br)CCCC3
8,260 nM,Cc1sc2nc3n(c(=N)c2c1C)CC/C3=C\c1ccccc1Br
9,290 nM,N=c1c2c(C3CC3)csc2nc2n1CC/C2=C\c1ccccc1Br
10,720 nM,Clc1ccc(/C=C2\CCN3Cc4ccccc4N=C23)cc1Cl
11,6100 nM,N#C/N=c1/c2ccccc2nc2n1CC/C2=C\c1ccccc1Br
12,1400 nM,Fc1ccccc1/C=C1\CCN2Cc3ccccc3N=C12
13,1700 nM,Clc1ccc(/C=C2\CCN3Cc4ccccc4N=C23)c(Cl)c1
14,140 nM,CCC1C/C(=C\c2ccccc2Cl)C2=Nc3ccccc3CN21 (stereo unspecified)
15,28 nM,N=c1c2ccccc2nc2n1CC/C2=C\c1ccccc1Br
16,310 nM,C/N=c1/c2ccccc2nc2n1CC/C2=C\c1ccccc1Br

row,Ki,Compound
1,28 nM,N=c1c2ccsc2nc2n1CC/C2=C\c1ccccc1Br
2,830 nM,N=c1c2nc[nH]c2nc2n1CC/C2=C\c1ccccc1Br
3,110 nM,Clc1ccccc1/C=C1\CCN2Cc3ccccc3N=C12
4,3900 nM,COc1ccc(/C=C2\CCn3c2nc2ccccc2c3=N)cc1
5,76 nM,N=c1c2ccccc2nc2n1CC/C2=C\c1ccccc1I
6,1200 nM,CC(C)(C)c1csc2nc3n(c(=N)c12)CC/C3=C\c1ccccc1Br
7,2900 nM,C(=C1/CCN2Cc3ccccc3N=C12)/c1ccccc1-c1ccccc1
8,930 nM,Fc1ccc(/C=C2\CCN3Cc4ccccc4N=C23)c(Cl)c1
9,4500 nM,CCOc1ccccc1/C=C1\CCN2Cc3ccccc3N=C12
10,270 nM,Cc1oc2nc3n(c(=N)c2c1C)CC/C3=C\c1ccccc1Br
11,360 nM,CCc1ccccc1/C=C1\CCn2c1nc1ccccc1c2=N
12,820 nM,N=c1c2cccnc2nc2n1CC/C2=C\c1ccccc1Br
13,1400 nM,CN(C)c1ccc(/C=C2\CCN3Cc4ccccc4N=C23)c(Cl)c1
14,1600 nM,FC(F)(F)c1ccccc1/C=C1\CCN2Cc3ccccc3N=C12
15,1400 nM,CCc1ccccc1/C=C1\CCN2Cc3ccccc3N=C12
